Assay results collected from several papers.
Each line is one published result; the experiments were not run side by side.
Target: Serine/threonine-protein kinase PLK3 (PLK3, Homo sapiens, UniProt Q9H4B4)

O=C(NCCCN1CCOCC1)c1ccc(Nc2nccc(-c3cc4ccccc4s3)n2)cc1
remaining binding (binding, competition with immobilised ligand; 1 µM): 42%

COc1cnc(Nc2cccc(S(N)(=O)=O)c2)nc1N1CCN(c2ccccc2)C(=O)C1
remaining binding (binding, competition with immobilised ligand; 1 µM): 63%

CN(C)c1nccc(-c2cnc3ncccn23)n1
remaining binding (binding; 1 µM): 66%

O=C(Nc1cccnn1)N1CC(C/C=C/c2cncc(Oc3ccc(C(F)(F)F)cn3)n2)C1
remaining binding (cell-free assay, competition with immobilised ligand; 1 µM): 80%

CN(C)c1ncc(F)c(-c2cnn3ncccc23)n1
remaining binding (binding; 1 µM): 79%

Nc1ncc2c(n1)-c1c([nH]c3ccc(C#CC4CC4)cc13)CCCC2
remaining binding (binding, competition with immobilised ligand; 1 µM): 99%

CN([C@@H]1CCc2c(CC(=O)O)c3ccccc3n2C1)S(=O)(=O)c1ccc(F)cc1
remaining binding (cell-free assay, competition with immobilised ligand; 1 µM): 85%

c1cncc(-c2cccc(Nc3nccc(NC4CCCCC4)n3)c2)c1
remaining binding (binding, competition with immobilised ligand; 10 µM): 78%

CC(C)(C)c1ccc(-c2nc(CBr)nn2-c2cccc(O)c2)cc1
remaining binding (cell-free assay, competition with immobilised ligand; 10 µM): 98%

C[C@@H]1CCN(c2nccc(-c3cnn4ncccc34)n2)C1
remaining binding (binding; 1 µM): 88%

C[C@@H]1CN(c2cc(-c3n[nH]c4ccc(OC5(C)CC5)cc34)ncn2)C[C@H](C)O1
remaining binding (cell-free assay, competition with immobilised ligand; 0.1 µM): 84%

C[C@@H]1CN(c2ccc3ncc(-c4ccc5[nH]nc(C6CC6)c5c4)n3n2)C[C@H](C)O1
remaining binding (binding, competition with immobilised ligand; 50 nM): 78%

NS(=O)(=O)c1cc(NC(=O)Cc2ccccc2)ccc1Oc1cccc(Cl)c1
remaining binding (cell-free assay, competition with immobilised ligand; 1 µM): 87%

O=C(c1ccc(Nc2nccc(-c3cc4ccccc4s3)n2)cc1)N1CCC(N2CCCC2)CC1
remaining binding (binding, competition with immobilised ligand; 1 µM): 81%

CN(C)c1nccc(-c2cnn3ncccc23)n1
remaining binding (binding; 1 µM): 83%

O=C(O)c1cc(-c2ccc(C3CCNCC3)cc2)c2ccc(-c3ccc(C(F)(F)F)cc3)cc2c1
remaining binding (cell-free assay, competition with immobilised ligand; 1 µM): 100%
